According to ChEMBL document CHEMBL2406957, “C-(α-d-Glucopyranosyl)-phenyldiazomethanes-irreversible inhibitors of α-glucosidase” (Bioorg Med Chem, 2013):
Values belong to the molecule of their own block, whether it stands above or below them. Activity calls are given as the source filed them. The rule behind the calls is not given here.

What was measured:
Saccharomyces cerevisiae [1] = test: Inhibition of Saccharomyces cerevisiae alpha-glucosidase using PNPG as substrate at 60 uM incubated for 40 mins prior to substrate addition measured after 5 mins by spectrophotometry relative to control
Outline: (§1)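 Enzyme (final 4 µg/mL, 0.064 µM) incubated 40 min at 30 °C in pH 7.5 buffer with compound at final 0.01–0.08 mM. Aliquot then added to 2 mM PNPG in pH 6.8 buffer for 5 min at 30 °C. Reaction quenched with Na2CO3, p-nitrophenolate read at 400 nm. Residual activity expressed relative to enzyme control.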

[2] = Half life of the compound in buffer at 50 uM at pH 4.0 by UV-vis spectrophotometric analysis; format: physicochemical
Outline: (§2)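 Isolated diazo compound dissolved at 50 μM in buffer of set pH (7.0 down to 3.0) in a cuvette; UV spectra scanned 190–350 nm every 30 s at room temperature until no further change. Blue shift of λmax followed; decay fitted to a single exponential, t1/2 = t1 ln2.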

[3] = Chemical stability of the compound in neutral media at 50 uM at pH 7.0 by UV-vis spectrophotometric analysis; format: physicochemical; settings: buffer, pH 7, 50 µM; outline: as §2
[4] = Half life of the compound in buffer at 50 uM at pH 3.0 by UV-vis spectrophotometric analysis; format: physicochemical; outline: as §2
[5] = Irreversible inhibition of Saccharomyces cerevisiae alpha-glucosidase using PNPG as substrate by Kitz-Wilson plot analysis
Outline: (§3)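 Yeast α-glucosidase (final 4 µg/mL, 0.064 µM) preincubated at 30 °C in pH 7.5 Tris–HCl with inhibitor at final 0.01–0.08 mM. Aliquots taken at 5–40 min into 2 mM PNPG (pH 6.8), 5 min at 30 °C, Na2CO3 quench, A400. Activity as % of no-inhibitor control. kobs from first-order fits; Ki and ki from double-reciprocal Kitz–Wilson replot.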

[6] = Half life of the compound in buffer at 50 uM at pH 5.0 by UV-vis spectrophotometric analysis; format: physicochemical; outline: as §2
[7] = Half life of the compound in buffer at 50 uM at pH 6.0 by UV-vis spectrophotometric analysis; format: physicochemical; outline: as §2
[8] = Inhibition of Saccharomyces cerevisiae alpha-glucosidase using PNPG as substrate incubated for 40 mins prior to substrate addition measured after 5 mins by spectrophotometry; outline: as §1
Saccharomyces cerevisiae [9] = test: Irreversible inhibition of Saccharomyces cerevisiae alpha-glucosidase using PNPG as substrate at 0.04 mM incubated for 5 to 40 mins prior to substrate addition measured after 5 mins by spectrophotometry in presence of (2R,3R,4R,5S,6R)-2-((R)-amino(phenyl)methyl)-6-(hydroxymethyl)tetrahydro-2H-pyran-3,4,5-triol
Saccharomyces cerevisiae [10] = test: Irreversible inhibition of Saccharomyces cerevisiae alpha-glucosidase using PNPG as substrate assessed as residual enzyme activity incubated for 5 to 40 mins prior to substrate addition measured after 5 mins by spectrophotometry; outline: as §3
[11] = Reversible inhibition of Saccharomyces cerevisiae alpha-glucosidase using PNPG as substrate

inhibition (Saccharomyces cerevisiae [1]): 90%
half-life at 50 µM [2]: 0.483 min
Stability [3]: Stable
half-life at 50 µM [4]: 0.183 min
Ki [5]: 2160 µM
half-life at 50 µM [6]: 2.35 min
half-life at 50 µM [7]: 4.2 min
IC50 [8]: 20.6 µM
inhibition (Saccharomyces cerevisiae [9]): inactive
inhibition (Saccharomyces cerevisiae [10]): Dose-dependent effect
Structure (SMILES): N#Cc1ccc(C(=[N+]=[N-])[C@H]2O[C@H](CO)[C@@H](O)[C@H](O)[C@H]2O)cc1

inhibition (Saccharomyces cerevisiae [1]): 40%
Structure (SMILES): N#Cc1ccc(C[C@H]2O[C@H](CO)[C@@H](O)[C@H](O)[C@H]2O)cc1

Ki [11]: 1.1 µM
Structure (SMILES): N[C@H](c1ccccc1)[C@H]1O[C@H](CO)[C@@H](O)[C@H](O)[C@H]1O

inhibition (Saccharomyces cerevisiae [1]): 40%
Structure (SMILES): N#Cc1ccc([C@H](O)[C@H]2O[C@H](CO)[C@@H](O)[C@H](O)[C@H]2O)cc1
